We go through 1 compound from ChEMBL document CHEMBL3769383, “Cefsulodin Inspired Potent and Selective Inhibitors of mPTPB, a Virulent Phosphatase from Mycobacterium tuberculosis” (ACS Med Chem Lett, 2015).

A short description of assay [1]: Selectivity ratio of IC50 for FAP1 (unknown origin) to IC50 for Mycobacterium tuberculosis PTPB.
Assay [2] in a line: Selectivity ratio of IC50 for LYP (unknown origin) to IC50 for Mycobacterium tuberculosis PTPB.
For assay [3], the system named is RAW264.7. The assay is described as follows: Inhibition of Mycobacterium tuberculosis PTPB transfected in mouse RAW264.7 cells decrease in Akt phosphorylation pre-treated for 1 hrs followed by stimulation with IFNgamma for 1 hr by Western blotting method. The assay is classed as cell-based. In general terms: Immunoblotting shows a protein as a band on a membrane.

Assay [4] can be described thus: Selectivity ratio of IC50 for HePTP (unknown origin) to IC50 for Mycobacterium tuberculosis PTPB.
The target of assay [5] is Receptor-type tyrosine-protein phosphatase beta (Homo sapiens) (UniProt P23467). The assay is described as follows: Inhibition of PTPbeta (unknown origin) using pNPP as substrate at 200 uM after 5 mins by spectrophotometry. The gist of the method:
(§1)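 Single-point screen: the test compound is present at 200 μM in the assay (a compound concentration, not a substrate level). The read-out is phosphatase-catalysed hydrolysis of para-nitrophenyl phosphate.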

Assay [6] has as its target Tyrosine-protein phosphatase non-receptor type 13 (Homo sapiens) (UniProt Q12923). Nature of the assay: Inhibition of FAP1 (unknown origin) expressed in Escherichia coli using pNPP as substrate at 200 uM after 5 mins by spectrophotometry. Put shortly: as §1
Assay [7] in a line: Inhibition of Mycobacterium tuberculosis PTPB expressed in Escherichia coli BL21/DE3 cells using pNPP as substrate after 5 mins by spectrophotometry.
The nature of assay [8]: Selectivity ratio of IC50 for PTPgamma (unknown origin) to IC50 for Mycobacterium tuberculosis PTPB. The gist of the method: (§2)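 Each phosphatase in the 25-enzyme panel was tested for inhibition at 200 μM compound. The mPTPB IC50 was determined against mPTPB-catalysed hydrolysis of para-nitrophenyl phosphate. The ratio is the panel-enzyme IC50 divided by the mPTPB IC50.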

Assay [9] in a line: Selectivity ratio of IC50 for VHX (unknown origin) to IC50 for Mycobacterium tuberculosis PTPB. The gist of the method: as §2
The target of assay [10] is Receptor-type tyrosine-protein phosphatase S (Homo sapiens) (UniProt Q13332). Nature of the assay: Inhibition of PTPsigma (unknown origin) using pNPP as substrate at 200 uM after 5 mins by spectrophotometry. Put shortly:
as §1

Assay [11] addresses Tyrosine-protein phosphatase non-receptor type 1 (Homo sapiens) (UniProt P18031). The assay is described as follows: Inhibition of PTP1B (unknown origin) expressed in Escherichia coli using pNPP as substrate at 200 uM after 5 mins by spectrophotometry. Put shortly:
as §1

Assay [12] has as its system RAW264.7. The assay is described as follows: Inhibition of Mycobacterium tuberculosis PTPB transfected in mouse RAW264.7 cells assessed as increase in ERK1/2 phosphorylation pre-treated for 1 hrs followed by stimulation with IFNgamma for 1 hr by Western blotting method. It is filed as cell-based.
In assay [13] the test system is Mycobacterium tuberculosis. The assay is described as follows: Selectivity ratio of IC50 for Mycobacterium tuberculosis PTPA to IC50 for Mycobacterium tuberculosis PTPB.
Assay [14] in a line: Selectivity ratio of IC50 for PTPH1 (unknown origin) to IC50 for Mycobacterium tuberculosis PTPB. Put shortly:
as §2

The target of assay [15] is Dual specificity protein phosphatase 22 (Homo sapiens) (UniProt Q9NRW4). The assay is described as follows: Inhibition of VHX (unknown origin) expressed in Escherichia coli using pNPP as substrate at 200 uM after 5 mins by spectrophotometry. The gist of the method: as §1
Assay [16] can be described thus: Selectivity ratio of IC50 for PTPepsilon (unknown origin) to IC50 for Mycobacterium tuberculosis PTPB. Put shortly:
as §2

Assay [17] addresses MAP kinase p38 (Mus musculus) (UniProt P47811+O08911+Q9WUI1+Q9Z1B7). Nature of the assay: Effect on p38 phosphorylation in mouse RAW264.7 cells transfected with empty vector at 10 to 40 nM pre-treated for 1 hrs followed by stimulation with IFNgamma for 1 hr by Western blotting method. The assay is classed as cell-based.
The target in another assay is Laforin (Homo sapiens) (UniProt O95278). Nature of the assay: Inhibition of Laforin (unknown origin) using pNPP as substrate at 200 uM after 5 mins by spectrophotometry. The gist of the method: as §1
The nature of assay [18]: Selectivity ratio of IC50 for SHP1 (unknown origin) to IC50 for Mycobacterium tuberculosis PTPB. The gist of the method:
as §2

For assay [19], the target named is Receptor-type tyrosine-protein phosphatase C (Homo sapiens) (UniProt P08575). The assay is described as follows: Inhibition of CD45 (unknown origin) expressed in Escherichia coli using pNPP as substrate at 200 uM after 5 mins by spectrophotometry. Put shortly: as §1
Assay [20] can be described thus: Selectivity ratio of IC50 for PTPbeta (unknown origin) to IC50 for Mycobacterium tuberculosis PTPB. Put shortly:
as §2

Assay [21] addresses Receptor-type tyrosine-protein phosphatase mu (Homo sapiens) (UniProt P28827). The assay is described as follows: Inhibition of PTPmu (unknown origin) using pNPP as substrate at 200 uM after 5 mins by spectrophotometry. Put shortly: as §1
The target in assay [22] is Low molecular weight protein-tyrosine phosphatase A (Mycobacterium tuberculosis) (UniProt P9WIA1). Nature of the assay: Inhibition of Mycobacterium tuberculosis PTPA expressed in Escherichia coli using pNPP as substrate at 200 uM after 5 mins by spectrophotometry. Put shortly: as §1

Activity calls are given as the source filed them. The rule behind the calls is not given here.

Sequence of Dual specificity protein phosphatase 22 (Homo sapiens) (Q9NRW4 whole entry): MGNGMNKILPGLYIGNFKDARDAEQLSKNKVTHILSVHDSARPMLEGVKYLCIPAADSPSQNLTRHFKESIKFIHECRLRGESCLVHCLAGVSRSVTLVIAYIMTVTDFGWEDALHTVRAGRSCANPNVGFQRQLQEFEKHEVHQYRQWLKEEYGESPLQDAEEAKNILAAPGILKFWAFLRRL
Sequence of Receptor-type tyrosine-protein phosphatase C (Homo sapiens) (P08575 whole entry): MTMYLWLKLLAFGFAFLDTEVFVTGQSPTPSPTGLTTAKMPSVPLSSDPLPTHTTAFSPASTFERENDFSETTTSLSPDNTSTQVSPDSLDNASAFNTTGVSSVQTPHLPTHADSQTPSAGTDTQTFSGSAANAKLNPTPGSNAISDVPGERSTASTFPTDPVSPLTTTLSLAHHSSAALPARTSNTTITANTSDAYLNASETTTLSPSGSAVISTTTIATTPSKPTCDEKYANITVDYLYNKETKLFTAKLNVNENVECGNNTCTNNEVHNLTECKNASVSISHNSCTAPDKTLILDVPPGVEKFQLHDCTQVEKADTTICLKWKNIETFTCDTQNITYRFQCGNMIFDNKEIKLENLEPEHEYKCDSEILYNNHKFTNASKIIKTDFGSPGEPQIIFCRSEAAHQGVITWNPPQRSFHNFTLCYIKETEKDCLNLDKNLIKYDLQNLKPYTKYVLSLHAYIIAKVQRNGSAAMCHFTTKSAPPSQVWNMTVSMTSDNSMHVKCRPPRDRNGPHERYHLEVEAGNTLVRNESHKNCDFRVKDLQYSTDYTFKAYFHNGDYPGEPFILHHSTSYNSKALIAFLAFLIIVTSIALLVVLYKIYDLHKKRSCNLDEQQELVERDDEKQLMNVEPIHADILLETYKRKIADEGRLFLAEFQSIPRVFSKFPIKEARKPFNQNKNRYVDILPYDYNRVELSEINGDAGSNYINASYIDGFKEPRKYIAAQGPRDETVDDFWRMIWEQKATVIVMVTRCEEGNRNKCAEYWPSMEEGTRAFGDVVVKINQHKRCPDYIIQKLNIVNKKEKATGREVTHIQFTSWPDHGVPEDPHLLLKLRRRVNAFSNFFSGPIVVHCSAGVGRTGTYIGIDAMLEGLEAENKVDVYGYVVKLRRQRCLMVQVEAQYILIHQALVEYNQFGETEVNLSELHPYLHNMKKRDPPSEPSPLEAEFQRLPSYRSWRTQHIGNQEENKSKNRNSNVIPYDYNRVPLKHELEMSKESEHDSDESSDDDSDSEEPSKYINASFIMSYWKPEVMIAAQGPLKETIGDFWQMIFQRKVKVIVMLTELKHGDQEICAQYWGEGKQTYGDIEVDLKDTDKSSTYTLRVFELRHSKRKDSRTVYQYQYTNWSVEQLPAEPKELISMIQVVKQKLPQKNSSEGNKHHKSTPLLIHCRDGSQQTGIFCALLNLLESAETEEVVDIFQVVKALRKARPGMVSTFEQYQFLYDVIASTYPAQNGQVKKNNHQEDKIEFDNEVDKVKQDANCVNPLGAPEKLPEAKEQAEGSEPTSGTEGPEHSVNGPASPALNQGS
Sequence of Tyrosine-protein phosphatase non-receptor type 1 (Homo sapiens) (P18031 whole entry): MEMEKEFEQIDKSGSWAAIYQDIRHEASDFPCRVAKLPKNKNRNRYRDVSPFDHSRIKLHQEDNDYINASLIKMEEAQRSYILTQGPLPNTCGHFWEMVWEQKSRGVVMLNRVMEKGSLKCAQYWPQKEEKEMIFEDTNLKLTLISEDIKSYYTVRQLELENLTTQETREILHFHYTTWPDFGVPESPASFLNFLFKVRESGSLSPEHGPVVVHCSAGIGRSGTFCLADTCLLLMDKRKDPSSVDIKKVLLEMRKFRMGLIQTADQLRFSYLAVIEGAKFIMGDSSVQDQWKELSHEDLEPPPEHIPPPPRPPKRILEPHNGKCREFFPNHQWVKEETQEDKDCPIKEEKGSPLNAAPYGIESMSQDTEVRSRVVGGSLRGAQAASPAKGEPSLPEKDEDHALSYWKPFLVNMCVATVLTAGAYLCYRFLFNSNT
Sequence of Tyrosine-protein phosphatase non-receptor type 13 (Homo sapiens) (Q12923 whole entry): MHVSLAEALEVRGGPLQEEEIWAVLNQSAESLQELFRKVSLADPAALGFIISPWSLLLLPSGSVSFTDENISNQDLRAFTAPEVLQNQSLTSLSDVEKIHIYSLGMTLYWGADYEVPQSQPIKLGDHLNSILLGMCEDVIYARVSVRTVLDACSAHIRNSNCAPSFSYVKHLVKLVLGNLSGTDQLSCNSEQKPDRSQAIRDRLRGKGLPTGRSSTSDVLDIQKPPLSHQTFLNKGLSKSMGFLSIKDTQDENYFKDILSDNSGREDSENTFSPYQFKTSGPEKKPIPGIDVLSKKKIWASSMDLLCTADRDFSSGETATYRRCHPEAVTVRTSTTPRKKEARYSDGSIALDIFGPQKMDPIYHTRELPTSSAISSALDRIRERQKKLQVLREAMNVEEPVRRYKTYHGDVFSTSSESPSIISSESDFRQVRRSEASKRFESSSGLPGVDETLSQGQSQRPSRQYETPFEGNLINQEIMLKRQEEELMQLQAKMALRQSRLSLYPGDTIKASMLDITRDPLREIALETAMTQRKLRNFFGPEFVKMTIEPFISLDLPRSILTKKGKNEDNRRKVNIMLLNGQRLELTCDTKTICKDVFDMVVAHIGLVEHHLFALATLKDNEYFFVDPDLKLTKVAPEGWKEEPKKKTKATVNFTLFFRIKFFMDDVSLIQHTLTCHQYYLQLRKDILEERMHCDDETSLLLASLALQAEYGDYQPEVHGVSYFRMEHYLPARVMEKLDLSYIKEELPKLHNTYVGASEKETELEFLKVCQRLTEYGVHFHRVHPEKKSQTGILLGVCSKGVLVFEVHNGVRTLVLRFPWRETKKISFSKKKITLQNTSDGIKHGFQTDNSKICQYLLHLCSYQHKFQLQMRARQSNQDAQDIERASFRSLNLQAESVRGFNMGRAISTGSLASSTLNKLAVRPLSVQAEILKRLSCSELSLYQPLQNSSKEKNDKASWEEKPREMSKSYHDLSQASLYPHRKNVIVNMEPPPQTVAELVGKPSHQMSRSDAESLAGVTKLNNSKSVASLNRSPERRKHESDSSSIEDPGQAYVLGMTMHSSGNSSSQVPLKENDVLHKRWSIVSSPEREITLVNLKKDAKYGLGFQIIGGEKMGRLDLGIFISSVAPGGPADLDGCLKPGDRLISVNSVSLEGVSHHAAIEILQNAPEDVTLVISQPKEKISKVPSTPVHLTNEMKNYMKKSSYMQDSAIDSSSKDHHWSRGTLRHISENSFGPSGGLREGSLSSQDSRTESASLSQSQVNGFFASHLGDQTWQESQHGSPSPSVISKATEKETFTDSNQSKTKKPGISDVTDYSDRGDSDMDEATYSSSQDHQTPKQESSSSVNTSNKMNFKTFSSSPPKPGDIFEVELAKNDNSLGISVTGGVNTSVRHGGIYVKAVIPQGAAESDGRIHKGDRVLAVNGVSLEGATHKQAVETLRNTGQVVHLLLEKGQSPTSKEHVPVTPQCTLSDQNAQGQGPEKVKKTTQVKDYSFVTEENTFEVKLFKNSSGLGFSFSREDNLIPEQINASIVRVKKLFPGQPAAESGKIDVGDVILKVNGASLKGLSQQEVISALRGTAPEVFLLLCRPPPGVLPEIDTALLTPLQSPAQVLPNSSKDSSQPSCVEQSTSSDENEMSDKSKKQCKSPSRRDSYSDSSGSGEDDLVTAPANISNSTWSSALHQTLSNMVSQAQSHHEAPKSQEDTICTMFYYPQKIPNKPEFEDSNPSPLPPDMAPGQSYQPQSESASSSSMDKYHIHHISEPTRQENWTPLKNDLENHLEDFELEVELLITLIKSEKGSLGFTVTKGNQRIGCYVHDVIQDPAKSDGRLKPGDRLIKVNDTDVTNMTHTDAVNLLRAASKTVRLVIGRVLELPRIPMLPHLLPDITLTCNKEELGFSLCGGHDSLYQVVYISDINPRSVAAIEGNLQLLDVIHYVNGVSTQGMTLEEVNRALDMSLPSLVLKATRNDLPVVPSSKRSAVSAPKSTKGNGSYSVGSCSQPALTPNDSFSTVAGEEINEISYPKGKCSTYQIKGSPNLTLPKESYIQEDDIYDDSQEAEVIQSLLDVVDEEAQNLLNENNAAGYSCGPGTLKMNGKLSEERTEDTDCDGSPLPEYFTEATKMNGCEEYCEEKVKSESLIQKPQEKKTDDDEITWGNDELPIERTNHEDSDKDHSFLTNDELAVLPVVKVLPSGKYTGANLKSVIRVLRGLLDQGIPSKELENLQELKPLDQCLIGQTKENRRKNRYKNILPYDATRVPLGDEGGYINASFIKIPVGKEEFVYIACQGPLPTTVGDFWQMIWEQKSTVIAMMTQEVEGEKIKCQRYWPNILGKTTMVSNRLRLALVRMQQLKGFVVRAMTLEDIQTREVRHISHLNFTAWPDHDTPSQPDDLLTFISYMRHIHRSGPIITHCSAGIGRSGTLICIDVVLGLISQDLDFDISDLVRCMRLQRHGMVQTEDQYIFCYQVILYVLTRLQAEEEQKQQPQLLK
Sequence of Low molecular weight protein-tyrosine phosphatase A (Mycobacterium tuberculosis) (P9WIA1 whole entry): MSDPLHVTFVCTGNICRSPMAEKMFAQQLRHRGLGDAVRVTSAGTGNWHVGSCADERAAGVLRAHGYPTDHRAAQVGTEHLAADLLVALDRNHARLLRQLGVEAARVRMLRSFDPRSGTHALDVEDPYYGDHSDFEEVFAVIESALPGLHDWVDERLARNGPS
Sequence of Laforin (Homo sapiens) (O95278 whole entry): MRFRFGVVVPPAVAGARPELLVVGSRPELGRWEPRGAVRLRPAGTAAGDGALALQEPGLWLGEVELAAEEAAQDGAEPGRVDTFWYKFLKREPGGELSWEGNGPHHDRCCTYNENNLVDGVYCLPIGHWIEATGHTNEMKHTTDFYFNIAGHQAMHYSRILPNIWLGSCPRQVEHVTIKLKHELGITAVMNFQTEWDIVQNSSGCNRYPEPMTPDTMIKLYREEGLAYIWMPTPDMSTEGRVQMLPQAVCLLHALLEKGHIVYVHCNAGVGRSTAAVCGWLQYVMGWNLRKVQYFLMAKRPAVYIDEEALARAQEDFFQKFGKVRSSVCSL

On to `O=C(C(c1ccccc1)S(=O)(=O)O)N1CCCC2CCCCC21` (racemic), for which the Ratio IC50 in [1], in assay [2], in assay [4], in [8], in [9] and in assay [13] was more than 10000 in each case. In addition, the Ratio IC50 in [14], in [16], in assay [18] and in [20] was more than 10000 in each case. Also, the inhibition result with RAW264.7 [3] and in the assay on RAW264.7 [12] was “Dose-dependent effect” throughout. For the same compound, the inhibition entry (in [5]; in assay [6]; in [10]; in [11]; in assay [15]; at Laforin (Homo sapiens)) was “inactive” each time. Also, the inhibition entry in assay [19], in assay [21] and in assay [22] was “inactive” each time. Moreover, the IC50 (commonly the concentration at which inhibition is half-maximal) in [7] is 18 nM. In assay [17], the outcome was inactive.
